From ChEMBL document CHEMBL1142189 (Antimicrob Agents Chemother, 2007)
≈ marks a conversion by molar mass, not a printed value.

Experiments:
Type in all cases: functional, organism-based
[1] = test system: Plasmodium falciparum; experiment: Inhibition of Plasmodium falciparum in HRP2 ELISA
Procedure, shortened: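 Fresh P. falciparum clinical isolates from untreated patients with confirmed monoinfection, unfrozen, unwashed, not precultured, no serum added; 1.5% hematocrit in complete RPMI 1640 with 0.5% Albumax and 25 mg/liter gentamicin, tested in duplicate. Twofold serial dilutions, seven concentrations plus drug-free control, on predried plates; 72 h at 37.5°C under 5% CO2/5% O2/90% N2. Plates freeze-thawed twice, HRP2 sandwich ELISA at 450 nm; IC50 by nonlinear regression.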

[2] = test system: Plasmodium falciparum; experiment: Inhibition of Plasmodium falciparum AZ10011022 isolate in HRP2 ELISA
Procedure, shortened: (§1)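 Fresh pre-treatment clinical P. falciparum isolates, unfrozen, unwashed and not precultured, in duplicate at 1.5% hematocrit in RPMI 1640 with 0.5% Albumax and 25 mg/liter gentamicin. Plates carried predried twofold dilutions, single or in an 8x8 checkerboard. Incubation was 72 h at 37.5°C in 5% CO2/5% O2/90% N2, then two freeze-thaws. HRP2 sandwich ELISA read at 450 nm; IC50 from nonlinear regression.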

[3] = test system: Plasmodium falciparum; experiment: Inhibition of Plasmodium falciparum AZ10011008 isolate in HRP2 ELISA; procedure, shortened: as §1
[4] = test system: Plasmodium falciparum; experiment: Inhibition of Plasmodium falciparum AZ10011017 isolate in HRP2 ELISA
[5] = test system: Plasmodium falciparum; experiment: Inhibition of Plasmodium falciparum AZ10011003 isolate in HRP2 ELISA; procedure, shortened: as §1

Compound	IC50 [1] [µg/mL]	IC90 [1] [µg/mL]	IC99 [1] [µg/mL]	IC50 [2] [µg/mL]	IC50 [3] [µg/mL]	IC50 [4] [µg/mL]	IC50 [5] [µg/mL]
C[C@H]1[C@@H](O)O[C@@H]2O[C@@]3(C)CC[C@H]4[C@H](C)CC[C@@H]1[C@@]24OO3 [ARTENIMOL]	0.00053 (≈ 0.00186 µM)	0.00143 (≈ 0.00503 µM)	0.00228	0.00038 (≈ 0.00134 µM)	0.00091 (≈ 0.0032 µM)	0.00027 (≈ 0.00095 µM)	0.00024 (≈ 0.000844 µM)
CC[C@H]1OC(=O)[C@H](C)[C@@H](O[C@H]2C[C@@](C)(OC)[C@@H](O)[C@H](C)O2)[C@H](C)[C@@H](O[C@@H]2O[C@H](C)C[C@H](N(C)C)[C@H]2O)[C@](C)(O)C[C@@H](C)CN(C)[C@H](C)[C@@H](O)[C@]1(C)O [AZITHROMYCIN]	2.57 (≈ 3.43 µM)	13.3 (≈ 17.8 µM)	23.9	2.19 (≈ 2.92 µM)	5.34 (≈ 7.13 µM)	1.98 (≈ 2.64 µM)	2.44 (≈ 3.26 µM)
CCN(CC)CCCC(C)Nc1ccnc2cc(Cl)ccc12 (centres undefined) [CHLOROQUINE]	–	0.13 (≈ 0.405 µM)	0.172	–	–	–	–
OC(c1cc(C(F)(F)F)nc2c(C(F)(F)F)cccc12)C1CCCCN1 (centres undefined) [MEFLOQUINE]	–	0.031 (≈ 0.0819 µM)	0.0467	–	–	–	–
C=C[C@H]1CN2CC[C@H]1C[C@H]2[C@H](O)c1ccnc2ccc(OC)cc12 [QUININE]	0.0644 (≈ 0.198 µM)	0.173 (≈ 0.533 µM)	0.251	0.116 (≈ 0.359 µM)	0.0828 (≈ 0.255 µM)	–	0.123 (≈ 0.38 µM)
